In PubChem BioAssay AID2541 (The Scripps Research Institute Molecular Screening Center, 2010):
Active and inactive are the calls of the source.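 How the source made its calls: active means inhibition of at least 50%; inactive means inhibition below 50%.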

Target: NADPH oxidase 1 (Homo sapiens) (UniProt Q9Y5S8)
Test: NOX1 inhibitors in colonic epithelial cells, confirmation, luminescence, HT29 cells (AID 2541)
Settings: luminol ROS chemiluminescence, 1 h, at 3.3 µM, stronger effect = higher value
Procedure, shortened: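 Assay system: HT29 colon epithelial cell line with endogenous NOX1; schedule: compound exposure 1 h before probe; detection: luminol chemiluminescence of intracellular ROS; measure: % inhibition of luminescence; replication: triplicate wells per compound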

Chain of NADPH oxidase 1 (Homo sapiens) (Q9Y5S8 whole entry, looked up): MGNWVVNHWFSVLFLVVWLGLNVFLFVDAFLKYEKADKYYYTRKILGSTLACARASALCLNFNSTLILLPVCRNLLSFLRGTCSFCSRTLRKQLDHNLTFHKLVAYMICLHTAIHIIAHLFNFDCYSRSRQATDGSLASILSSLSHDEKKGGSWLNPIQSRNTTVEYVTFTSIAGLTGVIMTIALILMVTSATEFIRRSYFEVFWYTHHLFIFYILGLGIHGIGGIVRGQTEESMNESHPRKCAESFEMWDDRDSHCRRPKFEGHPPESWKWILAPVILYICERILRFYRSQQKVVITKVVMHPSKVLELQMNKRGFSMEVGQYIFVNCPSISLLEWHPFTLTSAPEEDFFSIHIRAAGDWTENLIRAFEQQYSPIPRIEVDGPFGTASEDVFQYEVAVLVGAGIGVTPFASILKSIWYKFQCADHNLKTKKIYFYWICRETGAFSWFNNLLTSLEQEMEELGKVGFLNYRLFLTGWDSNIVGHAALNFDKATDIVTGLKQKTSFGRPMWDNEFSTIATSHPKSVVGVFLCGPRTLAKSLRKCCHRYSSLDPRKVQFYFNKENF

SMILES	inhibition
COc1ccc(OC(=O)c2ccc3ncccc3c2)cc1	51.6%
S=c1[nH]cc(-c2ccc(Br)cc2)[nH]1	70.8%
COc1cccc(NC(=S)NNc2ccc([N+](=O)[O-])cc2)c1	89.2%
COc1cccc(NC(=S)NNC(=S)NC2CC3CCC2C3)c1 (stereo unspecified)	78.9%
O=C(O)/C(=N/Nc1ccccc1O)c1ccccc1	62.5%
CC1(C)CC(Nc2ccc(Nc3ccccc3)cc2)CC(C)(C)N1	61.5%
Cn1ncc(C(=O)NC(=O)Nc2ccc(F)cc2)c1[N+](=O)[O-]	6.3% (inactive)
CC(=O)/C(C=Nc1cc(C)c(O)c(Cl)c1)=C(\C)O	-27.6% (inactive)
CN(C)c1ccc(NC(=O)Nc2cccs2)cc1	48.3% (inactive)
CN(C)c1ccc(/C=N/Nc2c(Cl)cncc2Cl)cc1	73.6%
O=c1c2c(-c3ccc([N+](=O)[O-])cc3)onc2n(-c2ccccc2)c(=O)n1-c1ccccc1	29% (inactive)
Cc1cc(S(=O)(=O)NNc2ncnc3c2cnn3C)c(C)cc1Cl	102%
CC1=CC(=O)C(CCC2=CC(=O)C(C)=CC2=O)=CC1=O	10.4% (inactive)
CC(=O)c1ccc(NCN2C(=O)/C(=C\N(C)C)NC2=S)cc1	59.2%
COC(=O)c1sccc1-c1ccc(CN2CCCc3cc(OC)ccc32)o1	74.1%
COc1ccc(Cl)cc1NC(=O)Nc1ccc(N(C)C)cc1	88.8%
CN(NC=C(C#N)C#N)c1ccccc1[N+](=O)[O-]	100%
Cc1oc(-c2ccc(Cl)cc2)cc1C(=O)O/N=C(\N)Cc1nc2cccnc2n1C1CC1	-17.1% (inactive)
COc1ccc(OC)c(S(=O)(=O)c2ccc([N+](=O)[O-])cc2Cl)c1	43.9% (inactive)
Nc1nc2[nH]c(=S)[nH]c2c(=O)[nH]1	29.6% (inactive)

SMILES	inhibition
CCS(=O)(=O)c1ccc(O)c(NC(=O)c2ccccc2C(=O)O)c1	-41.4% (inactive)
O=C1C=C(I)C(=O)C=C1I	60.4%
O=C(N/N=C/c1ccc(O)cc1)N/N=C/c1ccc(O)cc1	76.7%
NS(=O)(=O)c1ccc(NNC(=O)c2c(F)cccc2Cl)cc1	74.3%
CCC(CO)Nc1nc2c([nH]1)c(=O)n(C)c(=O)n2C (stereo unspecified)	-32.2% (inactive)
Cc1cc(S(=O)(=O)NNc2ncnc3cc(C(C)(C)C)sc23)c(C)cc1Cl	71%
Cc1ccc(NCN2C(=O)c3ccc([N+](=O)[O-])cc3C2=O)cc1	17.8% (inactive)
CC1CN(c2ccc(NC(=S)NN)cc2)CC(C)O1 (stereo unspecified)	59.5%
CSC1=NS(=O)(=O)c2c(C)nn(C)c2S1	33.3% (inactive)
O=c1[nH]c2ccsc2c(=O)n1CCO	95.7%
Cc1cc(C(=O)NNc2cc(Cl)ccc2Cl)no1	108%
CCN(CC)c1ccc(NC(=O)c2c(F)cccc2F)c(N(CC)CC)n1	37.1% (inactive)
O=S(=O)(Nc1ccc(N2CCCCC2)cc1)c1ccccc1	85.4%
CC(C)C(=O)NNc1nc2c(c(=O)n(C)c(=O)n2C)n1Cc1ccc(Cl)cc1	76.1%
Cn1cnc(S(=O)(=O)Nc2ccc(N3CCCCC3)cc2)c1	77.2%
CC(=O)Oc1ccc(OC(C)=O)c2c1[C@@H]1C=C[C@H]2CC1	75.9%
Cn1nc(-c2ccccc2)c(O)c(N=Nc2ccccc2)c1=O	88.9%
O=C(Oc1ccccc1N1CCCCC1)c1sc2ccccc2c1Cl	84.3%
Cc1cc(C)cc(NC(=O)Nc2ccc(N3CCCCC3)cc2)c1	74.4%
CCC(=O)N1c2cc(Cl)ccc2-n2c(nn(C(=O)CC)c2=O)N1C(=O)CC	81.7%

SMILES	inhibition
CN(C)c1ccc(NC(=O)Nc2ccc(OCc3ccccc3)cc2)cc1	90.2%
CCC(=O)Nc1ccc2c(c1)N(CC)C(C)(C)CC2C (stereo unspecified)	65.4%
CCN(CC)c1ccc(N=C2C=CC(=O)c3ccccc32)c(C)c1	23.7% (inactive)
CCN(CC)c1ccc(NC(=O)C2CCCCC2)c(N(CC)CC)n1	37% (inactive)
COc1cccc(C(=O)CSc2nsc(SCC(=O)c3cccc(OC)c3)c2C#N)c1	44.1% (inactive)
COc1cc2ncnc(NNC(=O)c3cccs3)c2cc1OC	70.5%
ON/C=N/c1nnc(C(F)(F)F)s1	63.1%
CC[n+]1c(C)csc1Nc1ccc(N2CC(C)OC(C)C2)cc1 (stereo unspecified)	89.3%
Cc1noc(C)c1C(=O)Nc1ccc(N2CCOCC2)nc1N1CCOCC1	97.5%
COc1ccc(N(C)CC(=O)O)c(C(=O)O)c1	75%
O=c1[nH]nc(N2CCSCC2)[nH]1	96.6%
COc1cc2ncnc(NNS(=O)(=O)c3cc(C)c(Cl)cc3C)c2cc1OC	93%
COC(=O)C1=C(Nc2ccc(O)cc2)CSC1	63.7%
CCOC(=O)C(=CNNc1ccnc2cc(Cl)ccc12)C(=O)OCC	87.5%
Cc1csc2ncnc(NNS(=O)(=O)c3cc(C(F)(F)F)cc(C(F)(F)F)c3)c12	81.6%
O=C(Nc1ccc(Cl)cc1Cl)c1cc([N+](=O)[O-])cc2c1-c1ccc([N+](=O)[O-])cc1C2=O	-22.8% (inactive)
Cc1cc(Cl)ccc1NC(=S)NNC(=S)Nc1ccc(F)cc1	89%
COCCCNC(=S)NNC(=S)Nc1ccccc1	70.1%

Results, then the molecule that gave them:

inhibition	SMILES
78.6%	Nc1nc(NCc2ccccn2)n[nH]1
92.8%	O=C(NNc1c([N+](=O)[O-])cc(C(F)(F)F)cc1[N+](=O)[O-])c1ccco1
11.1% (inactive)	O=C1C=CC(=O)N1CCc1ccccc1
26.5% (inactive)	COc1ccc2c(c1)CCCN2Cc1c[nH]c2ccccc12
58.8%	O=[N+]([O-])c1cc(C(F)(F)F)ccc1Oc1ccc(-c2nnco2)cc1
92.4%	COc1ccccc1NNC(=O)c1cc(C(C)(C)C)nn1Cc1ccccc1
84.1%	COc1cc(-c2nc(-c3ccccc3)c(-c3ccccc3)[nH]2)ccc1O
30.4% (inactive)	O=C(Oc1cccc2[nH]ccc12)c1ccc(C(F)(F)F)cc1
95%	O=C(Oc1ccccc1N1CCCCC1)c1ccco1
63.2%	Cc1ccc(SC#N)c(N)n1
72.9%	CCOC(=O)C1=C(Nc2ccc(OC(C)=O)cc2)C(=O)N(C(C)(C)C)C1
78.4%	Nc1nc(NCc2ccccc2OC(F)(F)F)n[nH]1
73.9%	O=C(Nc1ccc(N2CCCCC2)cc1)Nc1ccccc1OC(F)(F)F
76.9%	Cc1cc(Br)c(NC(=S)NNc2ccccc2)c(Br)c1
79.7%	c1ccc2c(c1)Nc1nc3ccccc3nc1N2
11.4% (inactive)	CC(C)(C)c1cc2nc(C(F)(F)F)cc(NNC(=O)Nc3ccc(OC(F)(F)F)cc3)n2n1
-0.1% (inactive)	O=[N+]([O-])c1cc(C(F)(F)F)cc([N+](=O)[O-])c1Sc1ncc2ccccn12
78%	O=C(NNc1c([N+](=O)[O-])cc(C(F)(F)F)cc1[N+](=O)[O-])c1ccccc1-n1cccc1
103%	N#Cc1c(N)sc2c1CCc1ccccc1-2

inhibition	SMILES
56.4%	O=C(Nc1ccc(Cl)cc1)Oc1ccccc1N1CCSCC1
16% (inactive)	CCOC(=O)c1nsc(/C(C)=N/Nc2ccccc2)c1N
101%	Cc1nc(C(F)(F)F)c(C(=O)NNc2ncc(C(F)(F)F)cc2Cl)s1
73.6%	Nc1nc(Nc2ccccc2)n[nH]1
87.8%	O=C(Oc1ccccc1N1CCOCC1)c1cccs1
54.9%	Cc1ccccc1C(=O)Oc1ccc(-c2csnn2)cc1
81.5%	CCOc1ccccc1Nc1n[nH]c(=S)s1
9.8% (inactive)	O=c1[nH][nH]c2cccc(F)c12
86.9%	FC(F)(F)c1ccc2c(c1)Nc1ccccc1S2
14% (inactive)	CCC1=Nc2cccc3cccc(c23)N1
74.1%	Nc1nc(NCc2c(Cl)cccc2Oc2ccccc2)n[nH]1
71.9%	O=C(Oc1ccccc1N1CCOCC1)c1cccnc1Oc1ccccc1
-39.8% (inactive)	c1ccc2c(c1)NC(c1ccc3c(c1)OCO3)O2 (stereo unspecified)
56.3%	O=c1c(Cl)c2oc3ccccc3nc-2c2ccccc12
81.8%	CC(C)(C)c1csc(NNC(=O)c2ccc(Cl)cc2)n1
-5.1% (inactive)	CCn1c(-c2cc(-c3ccccc3)sc2N)n[nH]c1=S
11.1% (inactive)	O=C1c2ccccc2C(=O)N1CNc1ccc(N2CCOCC2)cc1
88.1%	COc1ccc(C(=O)NNc2c([N+](=O)[O-])cc(C(F)(F)F)cc2[N+](=O)[O-])cc1
88.4%	S=C(NNc1nccc(-c2cccnc2)n1)Nc1ccccc1
